Measurements reported in ChEMBL document CHEMBL1649165, “Activity profile in vitro of micafungin against Spanish clinical isolates of common and emerging species of yeasts and molds” (2009).
≈ marks a conversion by molar mass, not a printed value.

Columns and labels:
Assay type in all cases: functional
[1] = test system: Cunninghamella bertholletiae; test: Antimicrobial activity against Cunninghamella bertholletiae by broth microdilution method
Procedure, shortened: (§1)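 Clinical mould isolates, tested by broth microdilution using the AFST-EUCAST reference method for filamentous fungi. For echinocandins, the endpoint was the minimum effective concentration: the lowest drug concentration giving aberrant hyphal growth, read with an inverted microscope.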

[2] = test system: Fusarium solani; test: Antimicrobial activity against Fusarium solani by broth microdilution method
Procedure, shortened: (§2)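 Filamentous fungus clinical isolates tested by the AFST-EUCAST reference broth microdilution method for moulds. For echinocandins, the endpoint was the minimum effective concentration: the lowest drug concentration giving aberrant hyphal growth, read with an inverted microscope.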

[3] = test system: Aspergillus ustus; test: Antimicrobial activity against Aspergillus ustus by broth microdilution method; procedure, shortened: as §1
[4] = test system: Aspergillus; test: Antimicrobial activity against Aspergillus spp. by broth microdilution method; procedure, shortened: as §1
[5] = Antimicrobial activity against Hormographiella aspergillata by broth microdilution method; conditions: Coprinopsis cinerea; procedure, shortened: as §2
[6] = test system: Trichosporon ovoides; test: Antimicrobial activity against Trichosporon ovoides by broth microdilution method
Procedure, shortened: (§3)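 Nonfermentative yeast clinical isolates (Rhodotorula, Trichosporon) tested by broth microdilution. The EUCAST yeast recommendations were followed strictly, with one minor modification to improve growth. MIC was read as the endpoint.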

[7] = test system: Torulaspora delbrueckii; test: Antimicrobial activity against Candida coliculosa by broth microdilution method
Procedure, shortened: (§4)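 Clinical isolates from human patients, tested by broth microdilution using the AFST-EUCAST reference procedure for fermentative yeasts. The MIC was read per that reference method.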

[8] = test system: Exophiala jeanselmei; test: Antimicrobial activity against Exophiala jeanselmei by broth microdilution method
[9] = test system: Lichtheimia corymbifera; test: Antimicrobial activity against Mycocladus corymbiferus by broth microdilution method; procedure, shortened: as §2
[10] = test system: Trichosporon inkin; test: Antimicrobial activity against Trichosporon inkin by broth microdilution method; procedure, shortened: as §3
[11] = test system: Fusarium equiseti; test: Antimicrobial activity against Fusarium equiseti by broth microdilution method; procedure, shortened: as §1
[12] = test system: [Candida] inconspicua; test: Antimicrobial activity against Candida inconspicua by broth microdilution method; conditions: Pichia inconspicua; procedure, shortened: as §4
[13] = test system: Clavispora lusitaniae; test: Antimicrobial activity against Candida lusitaniae by broth microdilution method; procedure, shortened: as §4
[14] = test system: Candida parapsilosis; test: Antimicrobial activity against Candida parapsilosis by broth microdilution method; conditions: Lodderomyces parapsilosis; procedure, shortened: as §4
[15] = test system: Geotrichum candidum; test: Antimicrobial activity against Galactomyces geotrichum by broth microdilution method
[16] = test system: Lomentospora prolificans; test: Antimicrobial activity against Scedosporium prolificans by broth microdilution method; procedure, shortened: as §2
[17] = test system: Aspergillus fumigatus; test: Antimicrobial activity against Aspergillus fumigatus by broth microdilution method; procedure, shortened: as §1
[18] = test system: Trichosporon asahii; test: Antimicrobial activity against Trichosporon asahii by broth microdilution method; procedure, shortened: as §3
[19] = test system: Acremonium sp.; test: Antimicrobial activity against Acremonium sp.by broth microdilution method; procedure, shortened: as §1
[20] = test system: Naganishia albida; test: Antimicrobial activity against Cryptococcus albidus by broth microdilution method
Procedure, shortened: (§5)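 Clinical isolates of nonfermentative yeasts, tested by broth microdilution following EUCAST recommendations. The only change from that method was a minor modification to improve growth.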

[21] = test system: Paecilomyces variotii; test: Antimicrobial activity against Paecilomyces variotii by broth microdilution method; procedure, shortened: as §2
[22] = test system: Debaryomyces hansenii; test: Antimicrobial activity against Candida famata by broth microdilution method; procedure, shortened: as §4
[23] = test system: Aspergillus sclerotiorum; test: Antimicrobial activity against Aspergillus sclerotiorum by broth microdilution method; procedure, shortened: as §1
[24] = test system: Neurospora sitophila; test: Antimicrobial activity against Chrysonilia sitophila by broth microdilution method; procedure, shortened: as §1
[25] = test system: Trichosporon jirovecii; test: Antimicrobial activity against Trichosporon jirovecii by broth microdilution method; conditions: Cutaneotrichosporon jirovecii; procedure, shortened: as §3
[26] = test system: Coprinellus domesticus; test: Antimicrobial activity against Hormographiella verticillata by broth microdilution method; procedure, shortened: as §2
[27] = test system: Papiliotrema laurentii; test: Antimicrobial activity against Cryptococcus laurentii by broth microdilution method; procedure, shortened: as §5
[28] = test system: Diutina rugosa; test: Antimicrobial activity against Candida rugosa by broth microdilution method; procedure, shortened: as §4
[29] = test system: Kazachstania pintolopesii; test: Antimicrobial activity against Candida pintolopesii by broth microdilution method; conditions: Arxiozyma pintolopesii; procedure, shortened: as §4
[30] = test system: Scytalidium hyalinum; test: Antimicrobial activity against Scytalidium hyalinum by broth microdilution method; conditions: Neoscytalidium hyalinum; procedure, shortened: as §2
[31] = test system: Pichia kudriavzevii; test: Antimicrobial activity against Candida krusei by broth microdilution method; procedure, shortened: as §4
[32] = test system: Ustilago; test: Antimicrobial activity against Ustilago spp by broth microdilution method
[33] = test system: Rhizopus arrhizus; test: Antimicrobial activity against Rhizopus oryzae by broth microdilution method; procedure, shortened: as §2
[34] = test system: Meyerozyma guilliermondii; test: Antimicrobial activity against Candida guilliermondii by broth microdilution method; procedure, shortened: as §4
[35] = test system: Magnusiomyces capitatus; test: Antimicrobial activity against Dipodascus capitatus by broth microdilution method
[36] = test system: Candida orthopsilosis; test: Antimicrobial activity against Candida orthopsilosis by broth microdilution method; conditions: Lodderomyces orthopsilosis; procedure, shortened: as §4
[37] = test system: Fusarium reticulatum; test: Antimicrobial activity against Fusarium reticulatum by broth microdilution method; procedure, shortened: as §2
[38] = test system: Cladophialophora bantiana; test: Antimicrobial activity against Cladophialophora bantiana by broth microdilution method; procedure, shortened: as §1
[39] = test system: Cladosporium; test: Antimicrobial activity against Cladosporium spp. by broth microdilution method; procedure, shortened: as §1
[40] = test system: Cryptococcus deneoformans; test: Antimicrobial activity against Cryptococcus neoformans var. neoformans by broth microdilution method; procedure, shortened: as §5

Compound: CC[C@H](C)C[C@H](C)CCCCCCCCC(=O)N[C@H]1C[C@@H](O)[C@@H](NCCN)NC(=O)[C@@H]2[C@@H](O)CCN2C(=O)[C@H]([C@H](O)CCN)NC(=O)[C@H]([C@H](O)[C@@H](O)c2ccc(O)cc2)NC(=O)[C@@H]2C[C@@H](O)CN2C(=O)[C@H]([C@@H](C)O)NC1=O [CASPOFUNGIN]
- MIC50 [1]: > 16 µg/mL
- MIC90 [1]: > 16 µg/mL
- MIC50 [2]: > 16 µg/mL
- MIC90 [2]: > 16 µg/mL
- MIC50 [3]: 0.12 µg/mL (≈ 0.11 µM)
- MIC90 [3]: 0.5 µg/mL (≈ 0.457 µM)
- MIC50 [4]: 0.12 µg/mL (≈ 0.11 µM)
- MIC90 [4]: 0.5 µg/mL (≈ 0.457 µM)
- MIC50 [5]: > 16 µg/mL
- MIC90 [5]: > 16 µg/mL
- MIC50 [6]: > 16 µg/mL
- MIC90 [6]: > 16 µg/mL
- MIC50 [7]: 0.06 µg/mL (≈ 0.0549 µM)
- MIC90 [7]: 0.5 µg/mL (≈ 0.457 µM)
- MIC50 [8]: 0.25 µg/mL (≈ 0.229 µM)
- MIC90 [8]: 1 µg/mL (≈ 0.915 µM)
- MIC50 [9]: > 16 µg/mL
- MIC90 [9]: > 16 µg/mL
- MIC50 [10]: > 16 µg/mL
- MIC90 [10]: > 16 µg/mL
- MIC50 [11]: > 16 µg/mL
- MIC90 [11]: > 16 µg/mL
- MIC50 [12]: 0.06 µg/mL (≈ 0.0549 µM)
- MIC90 [12]: 0.5 µg/mL (≈ 0.457 µM)
- MIC50 [13]: 0.5 µg/mL (≈ 0.457 µM)
- MIC90 [13]: 1 µg/mL (≈ 0.915 µM)
- MIC50 [14]: 1 µg/mL (≈ 0.915 µM)
- MIC90 [14]: 1 µg/mL (≈ 0.915 µM)
- MIC50 [15]: > 16 µg/mL
- MIC90 [15]: > 16 µg/mL
- MIC50 [16]: 8 µg/mL (≈ 7.32 µM)
- MIC90 [16]: > 16 µg/mL
- MIC50 [17]: 0.25 µg/mL (≈ 0.229 µM)
- MIC90 [17]: 0.5 µg/mL (≈ 0.457 µM)
- MIC50 [18]: > 16 µg/mL
- MIC90 [18]: > 16 µg/mL
- MIC50 [19]: 0.5 µg/mL (≈ 0.457 µM)
- MIC90 [19]: 1 µg/mL (≈ 0.915 µM)
- MIC50 [20]: > 16 µg/mL
- MIC90 [20]: > 16 µg/mL
- MIC50 [21]: 0.5 µg/mL (≈ 0.457 µM)
- MIC90 [21]: 4 µg/mL (≈ 3.66 µM)
- MIC50 [22]: 0.06 µg/mL (≈ 0.0549 µM)
- MIC90 [22]: 0.5 µg/mL (≈ 0.457 µM)
- MIC50 [23]: 0.12 µg/mL (≈ 0.11 µM)
- MIC90 [23]: 0.5 µg/mL (≈ 0.457 µM)
- MIC50 [24]: > 16 µg/mL
- MIC90 [24]: > 16 µg/mL
- MIC50 [25]: > 16 µg/mL
- MIC90 [25]: > 16 µg/mL
- MIC50 [26]: > 16 µg/mL
- MIC90 [26]: > 16 µg/mL
- MIC50 [27]: > 16 µg/mL
- MIC90 [27]: > 16 µg/mL
- MIC50 [28]: 0.06 µg/mL (≈ 0.0549 µM)
- MIC90 [28]: 0.5 µg/mL (≈ 0.457 µM)
- MIC50 [29]: 0.06 µg/mL (≈ 0.0549 µM)
- MIC90 [29]: 0.5 µg/mL (≈ 0.457 µM)
- MIC50 [30]: 0.25 µg/mL (≈ 0.229 µM)
- MIC90 [30]: 1 µg/mL (≈ 0.915 µM)
- MIC50 [31]: 0.25 µg/mL (≈ 0.229 µM)
- MIC90 [31]: 0.5 µg/mL (≈ 0.457 µM)
- MIC50 [32]: > 16 µg/mL
- MIC90 [32]: > 16 µg/mL
- MIC50 [33]: > 16 µg/mL
- MIC90 [33]: > 16 µg/mL
- MIC50 [34]: 0.5 µg/mL (≈ 0.457 µM)
- MIC90 [34]: 1 µg/mL (≈ 0.915 µM)
- MIC50 [35]: > 16 µg/mL
- MIC90 [35]: > 16 µg/mL
- MIC50 [36]: 0.06 µg/mL (≈ 0.0549 µM)
- MIC90 [36]: 0.5 µg/mL (≈ 0.457 µM)
- MIC50 [37]: > 16 µg/mL
- MIC90 [37]: > 16 µg/mL
- MIC50 [38]: 0.25 µg/mL (≈ 0.229 µM)
- MIC90 [38]: 1 µg/mL (≈ 0.915 µM)
- MIC50 [39]: 0.25 µg/mL (≈ 0.229 µM)
- MIC90 [39]: 1 µg/mL (≈ 0.915 µM)
- MIC50 [40]: > 16 µg/mL
- MIC90 [40]: > 16 µg/mL
